Each structure is given as a SMILES string. Active and inactive are the calls of the source. The rule behind the calls is not given here.

Results on five compounds are retold here after ChEMBL document CHEMBL4725358 (J Med Chem, 2020).

In assay [1] the target is T1, G protein-coupled receptor 34b (Danio rerio, UniProt B0S6P9).
T1 sequence (B0S6P9 whole entry): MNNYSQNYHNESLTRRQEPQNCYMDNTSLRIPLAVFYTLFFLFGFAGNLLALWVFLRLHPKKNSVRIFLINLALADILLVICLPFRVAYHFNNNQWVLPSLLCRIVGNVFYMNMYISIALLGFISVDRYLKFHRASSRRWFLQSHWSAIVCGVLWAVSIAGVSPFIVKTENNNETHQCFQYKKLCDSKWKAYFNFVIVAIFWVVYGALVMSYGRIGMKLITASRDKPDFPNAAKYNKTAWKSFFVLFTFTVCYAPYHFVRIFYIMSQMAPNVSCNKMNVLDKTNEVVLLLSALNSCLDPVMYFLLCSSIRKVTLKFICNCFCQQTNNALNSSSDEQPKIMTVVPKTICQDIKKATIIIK
As to the kind of experiment: Agonist activity at zebrafish GPR34 type b expressed in HEK293 cells co-transfected with AP-TGFalpha/Galphaq/i1 assessed as induction of ectodomain shedding of membrane bound AP-TGFalpha after 1 hr by p-NPP substrate based microplate reader analysis. It is filed as cell-based.

The target in assay [2] is Probable G-protein coupled receptor 34 (Mus musculus, UniProt Q9R1K6). In words: (§1) Agonist activity at mouse GPR34 expressed in HEK293 cells co-transfected with AP-TGFalpha/Galphaq/i1 assessed as induction of ectodomain shedding of membrane bound AP-TGFalpha after 1 hr by p-NPP substrate based microplate reader analysis. The format is cell-based. A digest of the protocol:
(§2)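 HEK293 cells transiently transfected with AP-TGFα, chimeric Gα and mouse GPR34 vectors, then treated with compound. Empty-vector cells (AP-TGFα plus chimeric Gα) served as background. Receptor-specific AP-TGFα release was taken after subtracting that background, and concentration-response curves gave EC50 and Emax. Mean and SEM of 3−8 independent experiments.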

In assay [3] the target is Putative P2Y purinoceptor 10 (Mus musculus, UniProt Q8BFU7). In words: Agonist activity at mouse P2Y10 expressed in HEK293 cells co-transfected with AP-TGFalpha/Galphaq/i1 assessed as induction of ectodomain shedding of membrane bound AP-TGFalpha after 1 hr by p-NPP substrate based microplate reader analysis. It is filed as cell-based. Put shortly: (§3)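 Run the same way as the GPR34 shedding assay, but with a mouse P2Y10 expression vector in HEK293 cells alongside AP-TGFα and chimeric Gα. Receptor-specific AP-TGFα release was found by subtracting the empty-vector background. EC50 and Emax came from concentration-response curves. Mean and SEM of 3−8 independent experiments.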
Sequence of Putative P2Y purinoceptor 10 (Q8BFU7 whole entry, the tested form may be a part): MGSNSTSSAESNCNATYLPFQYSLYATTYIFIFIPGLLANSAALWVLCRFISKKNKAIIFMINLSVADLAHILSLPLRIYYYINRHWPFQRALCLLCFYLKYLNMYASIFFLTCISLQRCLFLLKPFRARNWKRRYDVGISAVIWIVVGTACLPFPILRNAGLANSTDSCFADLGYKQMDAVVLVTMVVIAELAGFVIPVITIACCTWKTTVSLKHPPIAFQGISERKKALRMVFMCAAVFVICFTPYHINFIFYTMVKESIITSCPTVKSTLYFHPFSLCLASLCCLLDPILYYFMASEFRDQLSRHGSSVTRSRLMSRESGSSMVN

Assay [4] deals with T2, G protein-coupled receptor 34a (Danio rerio, UniProt Q6XCC7).
T2 sequence (Q6XCC7 whole entry): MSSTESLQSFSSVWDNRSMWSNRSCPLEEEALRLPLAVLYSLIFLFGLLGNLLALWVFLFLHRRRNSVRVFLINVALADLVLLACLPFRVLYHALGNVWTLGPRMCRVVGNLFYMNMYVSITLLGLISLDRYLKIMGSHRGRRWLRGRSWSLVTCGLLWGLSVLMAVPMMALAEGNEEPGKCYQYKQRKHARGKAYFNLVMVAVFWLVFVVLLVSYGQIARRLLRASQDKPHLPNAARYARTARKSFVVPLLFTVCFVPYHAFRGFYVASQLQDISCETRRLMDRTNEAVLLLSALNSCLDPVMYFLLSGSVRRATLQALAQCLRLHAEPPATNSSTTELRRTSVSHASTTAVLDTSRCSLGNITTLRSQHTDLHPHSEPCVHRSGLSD
As to the kind of experiment: Agonist activity at zebrafish GPR34 type a expressed in HEK293 cells co-transfected with AP-TGFalpha/Galphaq/i1 assessed as induction of ectodomain shedding of membrane bound AP-TGFalpha after 1 hr by p-NPP substrate based microplate reader analysis. The format is cell-based.

The target of assay [5] is T3, G protein-coupled receptor 34a (Danio rerio) (UniProt Q6XCC7).
T3 sequence (whole entry): T2 sequence (Q6XCC7 whole entry)
In words: Agonist activity at zebrafish GPR34 type a expressed in HEK293 cells co-transfected with AP-TGFalpha/Galphaq/i1 assessed as induction of ectodomain shedding of membrane bound AP-TGFalpha after 1 hr by p-NPP substrate based microplate reader analysis relative to control. It is filed as cell-based.

In assay [6] the target is T4, G protein-coupled receptor 34b (Danio rerio) (UniProt B0S6P9).
T4 sequence (whole entry): T1 sequence (B0S6P9 whole entry)
In words: Agonist activity at zebrafish GPR34 type b expressed in HEK293 cells co-transfected with AP-TGFalpha/Galphaq/i1 assessed as induction of ectodomain shedding of membrane bound AP-TGFalpha after 1 hr by p-NPP substrate based microplate reader analysis relative to control. The format is cell-based.

Assay [7] deals with Putative P2Y purinoceptor 10 (Mus musculus) (UniProt Q8BFU7). As to the kind of experiment: Agonist activity at mouse P2Y10 expressed in HEK293 cells co-transfected with AP-TGFalpha/Galphaq/i1 assessed as induction of ectodomain shedding of membrane bound AP-TGFalpha after 1 hr by p-NPP substrate based microplate reader analysis relative to control. The format is cell-based. A digest of the protocol:
as §3

For assay [8], the target named is Probable G-protein coupled receptor 34 (Mus musculus) (UniProt Q9R1K6). As to the kind of experiment: Agonist activity at mouse GPR34 expressed in HEK293 cells co-transfected with Galphaq/i1 assessed as increase in calcium influx by calcium 5 dye based FLIPR assay. It is filed as functional, cell-based. Put shortly:
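Mouse GPR34-expressing HEK293 cells were monitored for calcium influx after compound was added at 100 nM or 10 nM. Each run was done in triplicate and reported as mean and S.D.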

The target is the same in assay [9]. In words: Agonist activity at mouse GPR34 expressed in HEK293 cells co-transfected with AP-TGFalpha/Galphaq/i1 assessed as induction of ectodomain shedding of membrane bound AP-TGFalpha after 1 hr by p-NPP substrate based microplate reader analysis relative to control. It is filed as cell-based. A digest of the protocol: as §2
The target of assay [10] is Putative P2Y purinoceptor 10 (Mus musculus) (UniProt Q8BFU7). In words: Agonist activity at mouse P2Y10 expressed in HEK293 cells co-transfected with AP-TGFalpha/Galphaq/i1 assessed as induction of ectodomain shedding of membrane bound AP-TGFalpha after 1 hr by p-NPP substrate based microplate reader analysis relative to positive control. It is filed as cell-based. The conditions noted are these: filed as agonist. A digest of the protocol: as §3
Sequence of Putative P2Y purinoceptor 10 (Mus musculus) (Q8BFU7 whole entry, the tested form may be a part): as the sequence (Q8BFU7 whole entry, the tested form may be a part) above

The target of assay [11] is Probable G-protein coupled receptor 34 (Mus musculus) (UniProt Q9R1K6). Described as §1. It is filed as cell-based. Put shortly: as §2
Sequence of Probable G-protein coupled receptor 34 (Mus musculus) (Q9R1K6 whole entry, the tested form may be a part): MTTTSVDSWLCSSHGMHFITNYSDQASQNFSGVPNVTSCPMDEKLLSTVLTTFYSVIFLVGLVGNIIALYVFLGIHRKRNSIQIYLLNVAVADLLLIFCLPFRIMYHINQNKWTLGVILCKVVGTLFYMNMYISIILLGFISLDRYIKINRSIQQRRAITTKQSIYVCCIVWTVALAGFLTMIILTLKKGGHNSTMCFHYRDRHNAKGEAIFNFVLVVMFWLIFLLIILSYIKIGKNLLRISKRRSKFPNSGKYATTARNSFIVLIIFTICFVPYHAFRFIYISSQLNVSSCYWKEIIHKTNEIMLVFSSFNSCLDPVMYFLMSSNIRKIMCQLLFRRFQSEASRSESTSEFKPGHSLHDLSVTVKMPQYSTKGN
The target is the same in assay [12]. As to the kind of experiment: Agonist activity at mouse GPR34 expressed in HEK293 cells co-transfected with AP-TGFalpha/Galphaq/i1 assessed as induction of ectodomain shedding of membrane bound AP-TGFalpha after 1 hr by p-NPP substrate based microplate reader analysis relative to positive control. It is filed as cell-based. Put shortly:
as §2

Assay [13] deals with Probable G-protein coupled receptor 34 (Homo sapiens, UniProt Q9UPC5). In words: Agonist activity at human GPR34 expressed in HEK293 cells co-transfected with AP-TGFalpha/Galphaq/i1 assessed as induction of ectodomain shedding of membrane bound AP-TGFalpha after 1 hr by p-NPP substrate based microplate reader analysis. The format is cell-based.
Sequence of Probable G-protein coupled receptor 34 (Homo sapiens, UniProt Q9UPC5) (Q9UPC5 whole entry, the tested form may be a part): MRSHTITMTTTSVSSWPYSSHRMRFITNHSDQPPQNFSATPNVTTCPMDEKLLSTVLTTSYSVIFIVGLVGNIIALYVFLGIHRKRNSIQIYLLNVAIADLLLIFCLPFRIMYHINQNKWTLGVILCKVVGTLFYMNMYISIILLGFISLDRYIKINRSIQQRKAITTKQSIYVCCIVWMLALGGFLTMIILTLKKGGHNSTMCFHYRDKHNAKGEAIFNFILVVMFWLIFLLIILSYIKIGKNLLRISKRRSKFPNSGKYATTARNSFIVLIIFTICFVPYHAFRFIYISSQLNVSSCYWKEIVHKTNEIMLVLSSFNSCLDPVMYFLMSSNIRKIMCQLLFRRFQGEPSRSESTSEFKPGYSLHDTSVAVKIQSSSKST

Sequence of Probable G-protein coupled receptor 34 (Mus musculus, UniProt Q9R1K6) (Q9R1K6 whole entry, the tested form may be a part): as the sequence (Q9R1K6 whole entry, the tested form may be a part) above

`CCOC[C@H](COC(=O)CCc1ccccc1OCc1cccc(Oc2ccccc2)c1)OP(=O)(O)OC[C@H](N)C(=O)O`: the half-maximal effective concentration (EC50) is 1200 nM in assay [1], 5 nM in assay [2] (read-out: EC50), > 3000 nM in [3] and > 3000 nM in assay [4].

For `CCCCCCCC/C=C\CCCCCCCC(=O)OC[C@@H](O)COP(=O)(O)OC[C@H](N)C(=O)O`, the figures for the Emax in assay [5], in assay [6] and in assay [7] were 22.1%, 25.1% and 13.6%, respectively. The EC50 in assay [1] is 3.5 nM; in [3], 20 nM; in [4], 130 nM.

Turning to `CCCCCCCCCCCOc1ccccc1CCC(=O)O[C@H]1CCOC[C@@H]1OP(=O)(O)OC[C@H](N)C(=O)O`, the outcome in [8] was inactive. The Emax result in assay [9] is “inactive”. The fold change (FC) in [10] was 0.14. Further, the Emax in assay [7] stood at 11.1%. For the same compound, the EC50 entry in [2] (hek293) is “Not Active”; in [3], 12 nM. Also, in assay [11], the pEC50 result was “inactive”. In [12], the “fold change (FC)” value is “inactive”.

In the case of `CCCCCCCCCCCOc1ccccc1CCC(=O)O[C@@H]1CCOC[C@H]1OP(=O)(O)OC[C@H](N)C(=O)O`, the Emax in [5] is 14%; in assay [9] it was 10.3%; in assay [6], 25%; in [7] it was 10.6%. In addition, the outcome in assay [8] (filed as agonist) was Active. For the same compound, the fold change (FC) is 1.7 in assay [10] and 100 in assay [12] (filed as agonist). Also, the EC50 in assay [13] amounted to 0.75 nM; in assay [1] it was 12 nM; in [2] (read-out: EC50) it was 0.83 nM; in assay [3], 1 nM; in [4], 510 nM.

For the compound `CCCCCCCC/C=C\CCCCCCCC(=O)OC[C@H](C)OP(=O)(O)OC[C@H](N)C(=O)O`, the Emax in assay [9] was found to be 11.2%; in [7] it was 11.3%. The fold change (FC) in [10] is 0.034; in [12] (filed as agonist) it was 0.56. In addition, the EC50 in [2] (read-out: EC50) amounted to 170 nM; in [3] it was 37 nM.
